According to ChEMBL document CHEMBL3407337, “Molecular design, synthesis and biological research of novel pyridyl acridones as potent DNA-binding and apoptosis-inducing agents” (Eur J Med Chem, 2015):
Active and inactive are the calls of the source. No cut-off for these calls is given here.

What was measured:
U-251 = assay: Antiproliferative activity against human U251 cells after 48 hrs by MTT assay; type: functional, cell-based; conditions: U-251, 48 h
Outline: (§1)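 Adherent lines seeded at 6×10^3 cells/well and allowed 12 h attachment. Media: NCI-H520 and HeLa RPMI-1640; HepG2, MCF-7, CNE-2, A375, A172 and U118-MG DMEM; U251 MEM-EBSS; all with 10% FBS, 37 °C, 5% CO2. Dosed 48 h at final 50, 25, 10, 1 and 0.1 μM. MTT 4 h, formazan dissolved in DMSO, A490. IC50 from the dose series.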

K562 [1] = assay: Induction of apoptosis in human K562 cells assessed as reduction in Bcl-XL protein expression at 1 uM after 36 hrs by Western blot analysis; type: functional, cell-based
Outline: (§2)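 K562 cells in 6 cm dishes treated 36 h at various concentrations. Cells lysed on ice for 0.5 h and spun at 20,000 g. Protein measured by BCA. Lysates run on 12% SDS-PAGE and transferred to PVDF. Membranes blocked in 5% milk and probed overnight at 4 °C with primary antibody against cleaved caspase-9, -7, -3, cleaved PARP or Bcl-XL.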

HeLa = assay: Antiproliferative activity against human HeLa cells after 48 hrs by MTT assay; type: functional, cell-based; outline: as §1
K562 [2] = assay: Induction of apoptosis in human K562 cells assessed as late apoptotic cells at 0.25 uM after 48 hrs by annexin V/PI staining based flow cytometry (reference value: 0.26 %); type: functional
K562 [3] = assay: Induction of apoptosis in human K562 cells assessed as late apoptotic cells at 2.5 uM after 48 hrs by annexin V/PI staining based flow cytometry (reference value: 0.26 %); type: functional
K562 [4] = assay: Induction of apoptosis in human K562 cells assessed as late apoptotic cells at 1 uM after 48 hrs by annexin V/PI staining based flow cytometry (reference value: 0.26 %); type: functional
Calf thymus DNA [5] = assay: Binding affinity to calf thymus DNA at 10 uM after 5 mins by fluorescence emmission spectroscopic method; type: nucleic-acid assay; conditions: Bos taurus
Outline: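 Compound at final 10 μM in 5 mM Tris-HCl, 50 mM NaCl, pH 7.2. ct DNA added to final 0–100 μM. Incubated 5 min. Emission recorded with excitation 425 nm. F/F0 plotted against [DNA]/[compound].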

K562 [6] = assay: Induction of apoptosis in human K562 cells assessed as late apoptotic cells at 0.05 uM after 48 hrs by annexin V/PI staining based flow cytometry (reference value: 0.26 %); type: functional
[7] = Antiproliferative activity against human U118MG cells after 48 hrs by MTT assay; type: functional, cell-based; conditions: U-118-MG; outline: as §1
K562 [8] = assay: Induction of apoptosis in human K562 cells assessed as cleavage of PARP at 1 uM after 36 hrs by Western blot analysis; type: functional, cell-based; outline: as §2
Calf thymus DNA [9] = assay: Binding affinity to calf thymus DNA assessed as increase in DNA viscosity at 6 to 36 uM by viscosity method; type: nucleic-acid assay; conditions: Bos taurus
Outline: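 ct DNA at 200 μM in Tris-HCl buffer, compound at 6–36 μM, viscometer held at 25.0 °C. Flow times read in triplicate and averaged. η = (t−t0)/t0; (η/η0)^1/3 plotted against the compound:DNA ratio.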

Bos taurus = species on record: Bos taurus; assay: Displacement of ethidium bromide from calf thymus DNA assessed as quenching constant up to 30 uM after 5 mins by competitive binding fluorescence method
Outline: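 EB final 10 μM with ct DNA 40 μM in Tris-HCl/50 mM NaCl, pH 7.2. Compound added at final 0, 5, 10, 20 and 30 μM. Incubated 5 min, excitation 366 nm, emission near 600 nm. Quenching constant from the Stern–Volmer fit F0/F = 1 + K[Q].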

K562 [10] = assay: Induction of apoptosis in human K562 cells assessed as late apoptotic cells at 0.5 uM after 48 hrs by annexin V/PI staining based flow cytometry (reference value: 0.26 %); type: functional
K562 [11] = assay: Induction of apoptosis in human K562 cells assessed as early apoptotic cells at 2.5 uM after 48 hrs by annexin V/PI staining based flow cytometry (reference value: 3.89 %); type: functional
K562 [12] = assay: Induction of apoptosis in human K562 cells assessed as early apoptotic cells at 1 uM after 48 hrs by annexin V/PI staining based flow cytometry (reference value: 3.89 %); type: functional
K562 [13] = assay: Induction of apoptosis in human K562 cells assessed as cleavage of caspase-7 at 1 uM after 36 hrs by Western blot analysis; type: functional, cell-based; outline: as §2
[14] = Antiproliferative activity against human A172 cells after 48 hrs by MTT assay; type: functional, cell-based; conditions: A 172, 48 h; outline: as §1
[15] = molecular target: T1, DNA topoisomerase 1 (Homo sapiens) (UniProt P11387); assay: Inhibition of recombinant human Topo1-mediated relation of supercoiled pBR322 DNA at 50 uM after 30 mins by agarose gel electrophoresis
T1 sequence (whole entry): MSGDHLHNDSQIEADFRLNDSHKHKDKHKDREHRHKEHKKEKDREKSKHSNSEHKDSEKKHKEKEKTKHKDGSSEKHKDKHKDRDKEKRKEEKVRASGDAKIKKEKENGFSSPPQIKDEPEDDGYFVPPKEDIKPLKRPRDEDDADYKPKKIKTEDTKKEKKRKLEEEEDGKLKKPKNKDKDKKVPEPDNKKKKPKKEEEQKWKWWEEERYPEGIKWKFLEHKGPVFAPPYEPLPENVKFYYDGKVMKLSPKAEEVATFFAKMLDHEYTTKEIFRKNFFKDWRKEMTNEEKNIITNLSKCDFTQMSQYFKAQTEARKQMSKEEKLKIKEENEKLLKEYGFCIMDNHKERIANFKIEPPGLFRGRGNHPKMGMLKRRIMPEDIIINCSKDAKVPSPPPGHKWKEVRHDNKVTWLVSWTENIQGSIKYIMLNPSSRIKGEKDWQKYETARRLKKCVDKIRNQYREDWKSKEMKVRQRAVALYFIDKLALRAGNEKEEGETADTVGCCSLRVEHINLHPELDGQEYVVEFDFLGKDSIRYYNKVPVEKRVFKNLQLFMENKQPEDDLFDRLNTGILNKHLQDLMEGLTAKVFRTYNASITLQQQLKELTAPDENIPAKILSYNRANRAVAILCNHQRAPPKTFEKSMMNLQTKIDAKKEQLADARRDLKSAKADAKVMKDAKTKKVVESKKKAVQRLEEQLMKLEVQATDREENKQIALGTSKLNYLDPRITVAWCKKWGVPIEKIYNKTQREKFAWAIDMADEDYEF
Outline: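 pBR322 at 100 ng with 1.0 unit recombinant human topo I. Incubated 30 min at 37 °C in 35 mM Tris-HCl pH 8.0, 5 mM MgCl2, 72 mM KCl, 0.01% BSA, 2 mM spermidine and 5 mM DTT. Run on 1% agarose in TAE at 100 V for 25 min. EB-stained gel viewed under UV.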

K562 [16] = assay: Induction of apoptosis in human K562 cells assessed as early apoptotic cells at 0.5 uM after 48 hrs by annexin V/PI staining based flow cytometry (reference value: 3.89 %); type: functional
[17] = Antiproliferative activity against human CNE2 cells after 48 hrs by MTT assay; type: functional, cell-based; conditions: CNE-2, 48 h; outline: as §1

IC50 (U-251): 790 nM | IC50 (HeLa): 3790 nM | Activity (Calf thymus DNA [5]): Active | Activity (Calf thymus DNA [9]): Active | Kq (Bos taurus): 1 ×10⁴ /M | inhibition [15]: Active
Compound: Cc1cccc2c(=O)c3c(NCc4ccncc4)ccc(C(=O)NCCN(C)C)c3[nH]c12
Activity (K562 [1]): Active | Activity (K562 [2]): 1.08% | Activity (K562 [3]): 20.24% | Activity (K562 [4]): 7.54% | Activity (K562 [6]): 0.49% | IC50 [7]: 1080 nM | Activity (K562 [8]): Active | Activity (K562 [10]): 2.13% | Activity (K562 [11]): 54.93% | Activity (K562 [12]): 27.06% | Activity (K562 [13]): Active | IC50 [14]: 2200 nM | Activity (K562 [16]): 23.13% | IC50 [17]: 980 nM
